Test results reported in ChEMBL document CHEMBL1135530, “Selective alpha4beta7 integrin antagonists and their potential as antiinflammatory agents” (J Med Chem, 2002).
Peptide text beside a SMILES is read from it.

Experiments:
[1] = Selectivity is the ratio of inhibitory concentrations at alpha4-beta1 integrin to alpha4-beta7 integrin
Integrin alpha-4/beta-7 = target: T1, Integrin alpha-4/beta-7 (Homo sapiens, UniProt P13612+P26010); assay: Ability to block the alpha4-beta7 integrin-MAdCAM-1 binding interaction using a protein ELISA format; assay type: protein-complex assay
T1 sequence (P13612 whole entry): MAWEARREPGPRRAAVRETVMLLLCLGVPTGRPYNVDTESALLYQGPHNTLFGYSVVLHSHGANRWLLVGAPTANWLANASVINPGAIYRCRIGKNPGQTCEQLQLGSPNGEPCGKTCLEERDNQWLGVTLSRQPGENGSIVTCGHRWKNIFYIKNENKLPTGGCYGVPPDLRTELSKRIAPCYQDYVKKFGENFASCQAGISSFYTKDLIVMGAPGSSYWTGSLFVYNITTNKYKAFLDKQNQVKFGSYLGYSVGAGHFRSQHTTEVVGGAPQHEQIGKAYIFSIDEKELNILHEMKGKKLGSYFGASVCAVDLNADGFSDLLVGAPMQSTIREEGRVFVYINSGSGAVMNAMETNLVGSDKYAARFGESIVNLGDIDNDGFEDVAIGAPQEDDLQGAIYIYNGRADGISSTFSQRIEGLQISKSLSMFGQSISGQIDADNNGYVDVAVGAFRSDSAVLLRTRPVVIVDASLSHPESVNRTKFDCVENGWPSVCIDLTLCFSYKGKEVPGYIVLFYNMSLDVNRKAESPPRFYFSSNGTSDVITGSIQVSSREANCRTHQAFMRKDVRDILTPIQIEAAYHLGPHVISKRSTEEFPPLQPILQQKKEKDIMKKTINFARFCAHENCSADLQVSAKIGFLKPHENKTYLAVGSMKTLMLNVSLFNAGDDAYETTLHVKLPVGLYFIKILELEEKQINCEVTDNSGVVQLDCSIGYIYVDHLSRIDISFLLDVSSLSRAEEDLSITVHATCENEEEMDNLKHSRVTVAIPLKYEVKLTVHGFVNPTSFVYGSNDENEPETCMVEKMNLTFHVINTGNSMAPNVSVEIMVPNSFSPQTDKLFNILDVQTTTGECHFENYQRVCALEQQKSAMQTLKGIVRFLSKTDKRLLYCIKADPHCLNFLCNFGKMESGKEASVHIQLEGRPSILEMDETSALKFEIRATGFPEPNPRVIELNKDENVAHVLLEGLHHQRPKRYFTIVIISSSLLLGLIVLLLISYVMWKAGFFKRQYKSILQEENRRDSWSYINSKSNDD
T1 sequence (P26010 whole entry): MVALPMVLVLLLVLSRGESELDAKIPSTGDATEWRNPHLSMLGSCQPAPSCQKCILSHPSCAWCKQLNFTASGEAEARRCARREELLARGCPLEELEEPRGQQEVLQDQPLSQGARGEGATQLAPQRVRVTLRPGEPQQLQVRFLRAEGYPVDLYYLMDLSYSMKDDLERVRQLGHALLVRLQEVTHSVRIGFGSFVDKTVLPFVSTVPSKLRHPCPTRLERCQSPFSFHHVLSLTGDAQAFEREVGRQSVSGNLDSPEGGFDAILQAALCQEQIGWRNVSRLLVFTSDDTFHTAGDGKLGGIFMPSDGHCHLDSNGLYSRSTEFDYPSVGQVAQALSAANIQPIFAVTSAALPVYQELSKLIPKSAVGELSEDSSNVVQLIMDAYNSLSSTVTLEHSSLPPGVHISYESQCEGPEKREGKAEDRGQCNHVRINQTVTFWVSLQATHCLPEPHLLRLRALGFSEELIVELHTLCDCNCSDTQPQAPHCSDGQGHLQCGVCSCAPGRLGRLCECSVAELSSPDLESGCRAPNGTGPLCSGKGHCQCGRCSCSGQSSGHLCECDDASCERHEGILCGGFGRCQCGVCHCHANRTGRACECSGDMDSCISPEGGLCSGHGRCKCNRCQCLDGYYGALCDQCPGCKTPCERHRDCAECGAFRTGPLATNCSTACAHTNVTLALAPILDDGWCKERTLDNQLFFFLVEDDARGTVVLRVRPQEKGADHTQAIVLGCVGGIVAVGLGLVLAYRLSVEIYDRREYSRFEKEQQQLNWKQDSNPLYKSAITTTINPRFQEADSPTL
In short: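 Plates coated overnight at 4 °C with anti-human α4 antibody 9F10 (2 µg/mL), blocked in Tris pH 7.5 buffer with 1 mM MnCl2, Tween-20 and 0.5% BSA, then loaded with α4β7 purified from transfected JY cells (2 µg/mL). Compounds (1 nM–200 µM final, triplicate) plus MAdCAM-1-Ig-HRP (1 µg/mL), 2 h room temperature. TMB read at 450 nm; IC50 at half-maximal absorbance.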

Integrin alpha-4/beta-1 = Integrin alpha-4/beta-1 (Homo sapiens, UniProt P05556+P13612); assay: Inhibitory concentration affording 50% inhibition of alpha4-beta1 integrin binding to VCAM-1, using ELISA assay.; assay type: protein-complex assay
In short: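 α4β1 extracted from Ramos cell membranes (lectin chromatography, gel filtration in 1% octylglucoside), with 1 mM MnCl2 throughout. Wells coated with 4 µg/mL recombinant soluble human VCAM-1 (5 N-terminal Ig domains, from CHO cells) and blocked with 1% BSA. Inhibitor and receptor 2 h at 37 °C in Tris pH 7.4. Bound receptor detected with anti-β1 mAb 2D4.6, then HRP anti-mouse and TMB at 450 nm. IC50 at half-maximal absorbance.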

Sequence of Integrin alpha-4/beta-1 (P05556 whole entry, one chain of several, the tested form may be a part): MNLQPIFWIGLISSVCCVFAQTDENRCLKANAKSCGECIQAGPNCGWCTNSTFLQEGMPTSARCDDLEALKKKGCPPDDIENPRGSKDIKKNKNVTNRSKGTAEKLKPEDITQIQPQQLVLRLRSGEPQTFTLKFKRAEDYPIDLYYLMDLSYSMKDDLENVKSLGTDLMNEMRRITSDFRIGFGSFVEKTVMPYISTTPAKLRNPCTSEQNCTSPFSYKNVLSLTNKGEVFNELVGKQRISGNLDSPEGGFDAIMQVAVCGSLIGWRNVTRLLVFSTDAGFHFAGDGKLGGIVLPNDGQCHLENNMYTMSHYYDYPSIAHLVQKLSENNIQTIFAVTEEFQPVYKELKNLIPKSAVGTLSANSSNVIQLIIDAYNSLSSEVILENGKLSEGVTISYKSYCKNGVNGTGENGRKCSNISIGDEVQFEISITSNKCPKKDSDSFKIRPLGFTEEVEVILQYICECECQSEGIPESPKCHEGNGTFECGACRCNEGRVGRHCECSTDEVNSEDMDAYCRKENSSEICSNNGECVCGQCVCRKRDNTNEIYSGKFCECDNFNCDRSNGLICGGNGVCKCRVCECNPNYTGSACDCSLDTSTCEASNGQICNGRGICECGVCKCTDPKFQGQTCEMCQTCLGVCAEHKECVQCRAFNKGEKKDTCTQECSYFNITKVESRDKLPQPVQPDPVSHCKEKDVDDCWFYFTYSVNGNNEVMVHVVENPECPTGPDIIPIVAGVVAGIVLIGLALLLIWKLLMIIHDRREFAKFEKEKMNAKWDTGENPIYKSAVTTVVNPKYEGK

Ratio [1] | IC50 (Integrin alpha-4/beta-7) [µM] | IC50 (Integrin alpha-4/beta-1) [µM] | SMILES
0.06 | – | – | CC(C)C[C@H]1NC(=O)[C@H]([C@@H](C)O)NC(=O)[C@@H](CC(N)=O)NC(=O)[C@H](CO)NC(=O)[C@@H](CCCN=C(N)N)NC(=O)[C@H](N)CSSC[C@H](C(=O)O)NC1=O
0.42 | – | – | CC(C)C[C@@H]1NC(=O)[C@@H](CCCN=C(N)N)NC(=O)[C@H](N)CSSC[C@H](C(N)=O)NC(=O)[C@@H](CC(C)C)NC(=O)[C@H]([C@@H](C)O)NC(=O)[C@@H](CC(=O)O)NC1=O
35 | – | – | CC(C)C[C@H]1NC(=O)[C@H]([C@@H](C)O)NC(=O)[C@@H](CC(=O)O)NC(=O)[C@H](CO)NC(=O)[C@@H](CCCN=C(N)N)NC(=O)[C@H](N)CSSC[C@H](C(N)=O)NC1=O
14 | – | – | CC[C@H](C)[C@H]1NC(=O)[C@H]([C@@H](C)O)NC(=O)[C@@H](CC(=O)O)NC(=O)[C@H](CO)NC(=O)[C@@H](CCCN=C(N)N)NC(=O)[C@H](N)CSSC[C@H](C(N)=O)NC1=O
3.1 | – | – | CC(C)C[C@H]1NC(=O)[C@H]([C@@H](C)O)NC(=O)[C@@H](CC(=O)O)NC(=O)[C@H](CO)NC(=O)[C@@H](CCCN=C(N)N)NC(=O)[C@H](N)CSSC[C@H](C(=O)O)NC1=O
0.5 | – | – | CC(C)C[C@H]1NC(=O)[C@H]([C@@H](C)O)NC(=O)[C@@H](CC(N)=O)NC(=O)[C@H](CO)NC(=O)[C@@H](CCCN=C(N)N)NC(=O)[C@H](N)CSSC[C@H](C(N)=O)NC1=O
0.06 | – | – | CC[C@H](C)[C@@H]1NC(=O)[C@@H](CCCN=C(N)N)NC(=O)[C@H](N)CSSC[C@H](C(N)=O)NC(=O)[C@@H](CC(C)C)NC(=O)[C@H]([C@@H](C)O)NC(=O)[C@@H](CC(=O)O)NC1=O
3.5 | – | – | CC(C)C[C@H]1NC(=O)[C@H]([C@@H](C)O)NC(=O)[C@@H](CC(=O)O)NC(=O)[C@H]([C@@H](C)O)NC(=O)[C@@H](CCCN=C(N)N)NC(=O)[C@H](N)CSSC[C@H](C(N)=O)NC1=O
48 | – | – | CC(C)C[C@H]1NC(=O)[C@H](CO)NC(=O)[C@@H](CC(=O)O)NC(=O)[C@H](CO)NC(=O)[C@@H](CCCN=C(N)N)NC(=O)[C@H](N)CSSC[C@H](C(N)=O)NC1=O
– | 23 | 40 | C[C@@H]1NC(=O)[C@H]([C@@H](C)O)NC(=O)[C@H](CC(=O)O)NC(=O)[C@H](CO)NC(=O)[C@H](CCCN=C(N)N)NC(=O)[C@@H](N)CSSC[C@@H](C(N)=O)NC1=O (HELM PEPTIDE1{C.R.S.D.T.A.C.[am]}$PEPTIDE1,PEPTIDE1,1:R3-7:R3$$$V2.0)
– | 20 | 1.2 | CC[C@H](C)[C@@H]1NC(=O)[C@H](CCCN=C(N)N)NC(=O)[C@@H](N)CSSC[C@@H](C(N)=O)NC(=O)[C@H](CC(C)C)NC(=O)[C@H]([C@@H](C)O)NC(=O)[C@H](CC(=O)O)NC1=O
– | 10 | 60 | CC(C)C[C@@H]1NC(=O)[C@H](C)NC(=O)[C@H](CC(=O)O)NC(=O)[C@H](CO)NC(=O)[C@H](CCCN=C(N)N)NC(=O)[C@@H](N)CSSC[C@@H](C(N)=O)NC1=O (HELM PEPTIDE1{C.R.S.D.A.L.C.[am]}$PEPTIDE1,PEPTIDE1,1:R3-7:R3$$$V2.0)

The remaining lines, values behind:

SMILES | Ratio [1] | IC50 (Integrin alpha-4/beta-7) [µM] | IC50 (Integrin alpha-4/beta-1) [µM]
CC(C)C[C@H]1NC(=O)[C@H]([C@@H](C)O)NC(=O)[C@@H](CC(=O)O)NC(=O)[C@H](CO)NC(=O)[C@@H](Cc2c[nH]c3ccccc23)NC(=O)[C@H](N)CSSC[C@H](C(N)=O)NC1=O | 0.37 | – | –
CC(C)C[C@H]1NC(=O)[C@H]([C@@H](C)O)NC(=O)[C@@H](CC(=O)O)NC(=O)[C@H](CO)NC(=O)[C@@H](CCCCN)NC(=O)[C@H](N)CSSC[C@H](C(N)=O)NC1=O | 6 | – | –
CC(C)C[C@@H]1NC(=O)[C@H]([C@@H](C)O)NC(=O)[C@H](C)NC(=O)[C@H](CO)NC(=O)[C@H](CCCN=C(N)N)NC(=O)[C@@H](N)CSSC[C@@H](C(N)=O)NC1=O (HELM PEPTIDE1{C.R.S.A.T.L.C.[am]}$PEPTIDE1,PEPTIDE1,1:R3-7:R3$$$V2.0) | – | > 100 | > 100
CC(C)C[C@H]1NC(=O)[C@H]([C@@H](C)O)NC(=O)[C@@H](CC(=O)O)NC(=O)[C@H](CO)NC(=O)[C@@H](Cc2ccccc2)NC(=O)[C@H](N)CSSC[C@H](C(N)=O)NC1=O | 0.09 | – | –
CC(C)C[C@@H]1NC(=O)[C@H]([C@@H](C)O)NC(=O)[C@H](CC(=O)O)NC(=O)[C@H](CO)NC(=O)[C@H](CCCNC(=N)N)NC(=O)[C@@H](NC(=O)[C@@H](N)CC(=O)O)CSSC[C@@H](C(N)=O)NC1=O (HELM PEPTIDE1{D.C.R.S.D.T.L.C.[am]}$PEPTIDE1,PEPTIDE1,2:R3-8:R3$$$V2.0) | – | 0.52 | 8.6
CC(C)C[C@@H]1NC(=O)[C@H]([C@@H](C)O)NC(=O)[C@H](CC(=O)O)NC(=O)[C@H](CO)NC(=O)[C@H](CCCCN)NC(=O)[C@@H](N)CSSC[C@@H](C(N)=O)NC1=O | – | 0.25 | 1.5
CSCC[C@H](N)C(=O)N[C@@H](CC(=O)O)C(=O)N[C@H]1CSSC[C@@H](C(N)=O)NC(=O)[C@H](CC(C)C)NC(=O)[C@H]([C@@H](C)O)NC(=O)[C@H](CC(=O)O)NC(=O)[C@H](CO)NC(=O)[C@H](CCCN=C(N)N)NC1=O (HELM PEPTIDE1{M.D.C.R.S.D.T.L.C.[am]}$PEPTIDE1,PEPTIDE1,3:R3-9:R3$$$V2.0) | – | 0.64 | 11.8
CC(C)C[C@@H]1NC(=O)[C@H]([C@@H](C)O)NC(=O)[C@H](CC(=O)O)NC(=O)[C@H](CO)NC(=O)[C@H](CCCN=C(N)N)NC(=O)[C@@H](NC(=O)[C@@H](N)CC(=O)O)CSSC[C@@H](C(=O)NCC(=O)N[C@@H](CCC(=O)O)C(N)=O)NC1=O (HELM PEPTIDE1{D.C.R.S.D.T.L.C.G.E.[am]}$PEPTIDE1,PEPTIDE1,2:R3-8:R3$$$V2.0) | – | 0.26 | 8.3
C[C@@H](O)[C@@H]1NC(=O)[C@H](CC(=O)O)NC(=O)[C@H](CO)NC(=O)[C@H](CCCNC(=N)N)NC(=O)[C@@H](N)CSSC[C@@H](C(N)=O)NC(=O)[C@@H]2CCCN2C1=O | – | 40 | 37
CC(C)C[C@@H]1NC(=O)[C@H]([C@@H](C)O)NC(=O)[C@H](CC(=O)O)NC(=O)[C@H](C)NC(=O)[C@H](CCCNC(=N)N)NC(=O)[C@@H](N)CSSC[C@@H](C(N)=O)NC1=O (HELM PEPTIDE1{C.R.A.D.T.L.C.[am]}$PEPTIDE1,PEPTIDE1,1:R3-7:R3$$$V2.0) | – | 2.2 | 3.6
CC[C@H](C)[C@@H]1NC(=O)[C@H]([C@@H](C)O)NC(=O)[C@H](CC(=O)O)NC(=O)[C@H](CO)NC(=O)[C@H](CCCNC(=N)N)NC(=O)[C@@H](N)CSSC[C@@H](C(N)=O)NC1=O | – | 1.8 | 25
CC(C)C[C@@H]1NC(=O)[C@H]([C@@H](C)O)NC(=O)[C@H](CC(=O)O)NC(=O)[C@H](CO)NC(=O)[C@H](C)NC(=O)[C@@H](N)CSSC[C@@H](C(N)=O)NC1=O (HELM PEPTIDE1{C.A.S.D.T.L.C.[am]}$PEPTIDE1,PEPTIDE1,1:R3-7:R3$$$V2.0) | – | 1.1 | 2.8
